Shown are actives, neighbours in structure and some others; about 0.64% of the full set was active somewhere.
Rad51 HR inh: human RAD51 strand exchange inhibitors, primary screen, biochemical, fluorescence; DNA repair protein RAD51 homolog 1 (Homo sapiens), Q06609; hRad51 DNA strand exchange, fluorescence dequenching; inhibition, % at 10 µM; hit rate 0.085% among 200,000;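 active = inhibition above 40% at the single screening dose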;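 note: 0% = DMSO control wells and 100% = blanks with heterologous ssDNA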
Target sequence (Q06609 whole entry, looked up): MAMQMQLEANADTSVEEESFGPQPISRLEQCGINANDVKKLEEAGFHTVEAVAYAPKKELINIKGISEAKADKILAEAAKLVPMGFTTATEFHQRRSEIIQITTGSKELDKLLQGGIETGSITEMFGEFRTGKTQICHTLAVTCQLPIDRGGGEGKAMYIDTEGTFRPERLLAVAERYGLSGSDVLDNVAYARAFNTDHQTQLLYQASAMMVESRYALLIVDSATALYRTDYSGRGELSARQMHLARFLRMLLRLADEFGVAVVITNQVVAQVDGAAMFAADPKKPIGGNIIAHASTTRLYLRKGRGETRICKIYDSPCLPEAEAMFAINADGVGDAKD
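System: human Rad51 nucleoprotein filaments preassembled on unlabelled ssDNA. Reagent: labelled 47-mer dsDNA for strand exchange. Schedule: 30-min compound preincubation and 15-min exchange, both room temperature. Measured by: FRET fluorescence dequenching, excitation 485 nm, emission 520 nm. Read-out: Fluorescence-based percent inhibition, control- and blank-normalised. Benchmarks: plate controls and plate blanks.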
SDO1 yeast rescue: growth rescue of sdo1-depleted yeast, primary screen, S. cerevisiae, bone marrow failure model. AID 817, 2007. z-score at 10 µM. S. cerevisiae sdo1-depleted JHY4D growth rescue, OD600 30 h; active compounds read high; pdr5 snq2 efflux-pump mutant strain. hit rate 0.21% among 140,000;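 active = z-score above 3 at both the 24 hr and the 30 hr optical density reads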;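 note: z-score against mean and SD of all compound wells on the same plate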
zVAD death inh: inhibitors of zVAD-triggered necroptosis, primary screen, L929 cells; hit rate 0.38% among 220,000; L929 zVAD necroptosis rescue, ATP luminescence, 24 h; with zVAD 60 µM; viability rescue, % at 10 µM;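 active = activation, scaled between plate controls, above about 75%, limit read from the data; inactive = activation under that limit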;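 note: 0% = zVAD with DMSO and 100% = DMSO alone without zVAD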
TNF necrop inh: inhibitors of TNF-alpha triggered necroptosis, primary screen, cell-based, Jurkat FADD-/-, single concentration; Jurkat FADD-/- TNF necroptosis rescue, ATP luminescence, 24 h; 0 = TNF only, 100 = no-TNF cells; activation (protection from cell death), % at 10 µM; hit rate 0.068% among 220,000;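 active = activation, meaning protection from cell death, of at least 50% relative to plate controls; inactive = activation below 50%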;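 note: necroptosis triggered by 40 ng/mL TNF-alpha added together with compound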
zVAD death conf: inhibitors of zVAD-triggered necroptosis in L929, confirmation, L929 cells, duplicate runs | shares compounds with zVAD death inh | L929 zVAD-induced necroptosis rescue, ATP luminescence, 24 h | activation (protection from necroptosis), % at 10 µM | hit rate 16% among 760;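 active = mean protection from necroptosis of at least 50% over duplicate tests; inactive = mean protection below 50%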;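 note: 0% = cells with zVAD alone and 100% = vehicle cells without zVAD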
Starred values were filed as active, the others as inactive; x = no result shown.

SMILES	Rad51 HR inh	SDO1 yeast rescue	zVAD death inh	TNF necrop inh	zVAD death conf
O=C(COC(=O)c1ccc(O)cc1)Nc1ccc(OC(F)F)cc1	x	x	77*	2	36
O=C(Nc1ccc2c(c1)OCO2)Nc1ccc(Br)cn1	-1	0.23	79*	8	1
CN(C(=O)c1ccno1)c1nnc(-c2cnccn2)s1	9	0.23	0	-2	x
CCOC(=O)c1ccc2[nH]c3c(c2c1)CCCC3O (stereo not drawn)	32	x	76*	7	41
Cc1ccccc1CNc1ccc(C(CC(N)=O)NC(=O)c2ccccc2)cc1[N+](=O)[O-] (stereo not drawn)	1	x	0	4	x
C=CCOc1ccc(/C=C/C(=O)Nc2ccc(C(=O)NC)cc2)cc1	x	1.1	x	0	x
Cc1ccc(NC(=O)c2cc(-c3ccco3)nc3ccccc23)cc1S(=O)(=O)N1CCOCC1	1	x	77*	-2	10
CCC(C)[C@H](NC(=O)Nc1cccc(OC)c1)C(=O)OC (stereo partly drawn)	-1	1.1	0	-2	x
O=C(C1=NNCC1c1ccccc1)C1CO1 (stereo not drawn)	2	2.7	99*	91*	90*
O=C(Nc1ccc(NC(=O)c2ccccc2O)cc1)Nc1ccc(F)cc1F	10	x	78*	10	33
O=C(O)c1ccc(N=c2oc3cc(O)ccc3cc2C(=O)NCc2ccccc2)cc1	-132	x	36	1	x
CCn1nccc1C(=O)Nc1nccs1	9	-0.31	85*	4	37
CC(=O)c1cnn(-c2c(Cl)cc(Cl)cc2Cl)c1C	5	x	-1	-2	x
O=C(NCc1ccncc1)c1nc(-c2cccs2)no1	12	x	1	0	x
NC(=O)c1ccc(-n2nnnc2SCc2ccccc2)cc1	-2	1.7	1	0	x
c1ccc(-n2cnc3cc(NCc4ccccn4)ccc32)cc1	3	-0.55	76*	-1	63*
C=CCNc1oc(-c2ccc(OCC)cc2)nc1C#N	5	0.89	-1	-2	x
Cc1cc2ncn(/N=C/c3cccnc3)c2cc1C	2	0.5	76*	-2	36
CN(C)S(=O)(=O)c1ccc(NC(=O)COC(=O)C2CC3CCCC(C2)C3=O)cc1 (stereo not drawn)	14	x	2	0	x
CCOC(=O)C1=C2N(C)c3ccccc3N2CCC1=O	-9	-0.94	1	0	x
COc1cc(NC(=O)c2cccnc2Sc2ccc(Cl)cc2)cc(OC)c1OC	-5	-0.58	77*	4	42
COc1ccc(C(=O)Nc2cccc(-c3cnc4ccccc4n3)c2)cc1	-2	-0.84	0	-6	x
CC(C)(C)c1ccc(C(=O)Nc2ccc(S(N)(=O)=O)cc2)cc1	14	x	83*	0	34
FC(F)(F)c1cnc2c(-c3ccccc3)n[nH]c2c1	3	x	77*	4	17
Cc1cc(C)nc(SCC(=O)c2c(N)n(C)c(=O)n(C)c2=O)n1	x	0.35	76*	-3	0
SMILES	Rad51 HR inh	SDO1 yeast rescue	zVAD death inh	TNF necrop inh	zVAD death conf
CC(C)(C)c1ccc(-c2nc(C#N)c(NCc3cccnc3)o2)cc1	4	-1.4	78*	2	10
COC(=O)c1ccc(NC(=O)Nc2ccc(OC)cc2)cc1	17	x	83*	5	2
COc1ccc2c(C)nc(Nc3nc(C)c(C)c(=O)[nH]3)nc2c1	-3	-0.99	113*	-19	1
Cn1nnnc1SCC(=O)Nc1cc(C(C)(C)C)nn1-c1ccccc1	13	0.43	1	1	x
O=C(Nc1ccccc1)Nc1nccs1	8	1.5	85*	7	8
CN(C)C=Nc1ncc2c3ccccc3n(CCN(C)C)c2c1C#N	-1	-2.7	91*	1	39
Cn1c(CN2CCCC2)nc2cc(NS(=O)(=O)c3ccccc3)ccc21	0	-0.01	0	-1	x
Cc1ccc(C(C(=O)NC2CCCC2)N(Cc2ccc3c(c2)OCO3)C(=O)c2snc(C(N)=O)c2N)cc1 (stereo not drawn)	14	x	0	-5	x
O=C(Nc1ccccc1)N1N=CCC1c1ccccc1 (stereo not drawn)	12	x	85*	95*	48
Cc1cc(C(=O)N/N=C/c2ccc[nH]2)n[nH]1	-9	1.3	89*	16	27
CC(C)CNC1=C(C(=S)Nc2ccccc2)C(=O)CC(C)(C)C1	-6	-0.53	0	0	x
CCCNC(=O)c1c(N)n(-c2cccc(OC)c2)c2nc3ccccc3nc12	-10	-1.4	77*	-5	12
O=C(Nc1ccc(N2C(=O)CCC2=O)cc1Cl)c1cccs1	-2	x	9	0	x
N#CCN1CCC2(O)CCCCC2C1c1ccc2c(c1)OCO2 (stereo not drawn)	10	x	0	2	x
COc1ccc(-c2nc(N3CCOCC3)nc3n[nH]c(N)c23)cc1	-4	-1.3	75*	-6	43
CCN1CCN(C2=C(Cl)C(=O)N(Cc3ccccc3)C2=O)CC1	-3	0.3	-1	-2	x
COC(=O)c1sccc1NC(=S)N1CCC(C(N)=O)CC1	1	x	1	0	x
O=C(Cc1ccccc1)Nc1nnc(SCC(=O)NC2CCCC2)s1	15	x	1	2	x
CCCn1c(N)c(N(CCOC)C(=O)/C=C/c2ccc(C(=O)OC)cc2)c(=O)[nH]c1=O	-5	x	0	0	x
Cc1ccnc(NC(=O)Nc2ccc3c(c2)OCO3)c1	29	x	85*	1	2
COc1ccccc1NC(=O)C(=O)N/N=C(\C)CC(=O)Nc1ccc(OCc2ccccc2)cc1	-5	0.96	2	-2	x
C/C(=N\Nc1nc2ccccc2s1)c1cccs1	-5	-1.9	2	7	x
O=S1(=O)CC(O)C(NCCO)C1 (stereo not drawn)	16	x	2	1	x
Cc1ccc(/C=N\Nc2nc3ccc(Cl)cc3[nH]2)o1	-4	-1.6	86*	9	78*

Compound activity deposited in PubChem by several laboratories.
